Laboratory results reported in ChEMBL document CHEMBL4033712, “Synthesis and biological evaluation of new C-12(α/β)-(N-) sulfamoyl-phenylamino-14-deoxy-andrographolide derivatives as potent anti-cancer agents” (Bioorg Med Chem Lett, 2017).

Key:
Assay type in all cases: functional
RXF 393 = assay: Anticancer activity against human RXF393 cells assessed as cell growth at 10 uM after 48 hrs by sulforhodamine B assay relative to control; conditions: RXF 393, 48 h, read-out: Activity
How it was run: (§1)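 Single-dose NCI-60 panel screen: compound added at 10 µM and the culture incubated 48 h. The end point was read by protein staining with sulforhodamine B. The value is percent growth of treated cells relative to untreated control cells, reported as a mean graph across the panel.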

HCT-116 = assay: Anticancer activity against human HCT116 cells assessed as cell growth at 10 uM after 48 hrs by sulforhodamine B assay relative to control; conditions: HCT-116, 48 h, read-out: Activity; how it was run: as §1
MDA-MB-231 = assay: Anticancer activity against human MDA-MB-231 cells assessed as cell growth at 10 uM after 48 hrs by sulforhodamine B assay relative to control; conditions: MDA-MB-231, 48 h, read-out: Activity; how it was run: as §1
OVCAR-5 = assay: Growth inhibition of human OVCAR5 cells incubated for 48 hrs by sulforhodamine B assay; conditions: OVCAR-5, 48 h
How it was run: (§2)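 NCI-60 five-dose screen at 0.01, 0.1, 1, 10 and 100 µM, 48 h incubation, sulforhodamine B end point. GI50 (50% decrease in net growth), TGI (total growth inhibition) and LC50 (net 50% loss of initial cells) taken from log concentration versus % growth inhibition curves.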

NCI-H460 = assay: Anticancer activity against human NCI-H460 cells assessed as cell growth at 10 uM after 48 hrs by sulforhodamine B assay relative to control; conditions: NCI-H460, 48 h, read-out: Activity; how it was run: as §1
A549 = assay: Anticancer activity against human A549/ATCC cells assessed as cell growth at 10 uM after 48 hrs by sulforhodamine B assay relative to control; conditions: A549, 48 h, read-out: Activity; how it was run: as §1
OVCAR-4 [1] = assay: Anticancer activity against human OVCAR4 cells assessed as cell growth at 10 uM after 48 hrs by sulforhodamine B assay relative to control; conditions: OVCAR-4, 48 h, read-out: Activity; how it was run: as §1
MOLT-4 = assay: Growth inhibition of human MOLT4 cells incubated for 48 hrs by sulforhodamine B assay; conditions: MOLT-4, 48 h; for CC50: read-out: LC50 (the source's name); how it was run: as §2
BT-549 = assay: Anticancer activity against human BT549 cells assessed as cell growth at 10 uM after 48 hrs by sulforhodamine B assay relative to control; conditions: BT-549, 48 h, read-out: Activity; how it was run: as §1
SNB-75 = assay: Anticancer activity against human SNB75 cells assessed as cell growth at 10 uM after 48 hrs by sulforhodamine B assay relative to control; conditions: SNB-75, 48 h, read-out: Activity
How it was run: (§3)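 NCI-60 single-dose screen: compound added at 10 µM, cultures incubated 48 h. End point by sulforhodamine B protein-binding dye. Value reported as percent growth of treated cells relative to untreated control cells.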

A498 [2] = assay: Anticancer activity against human A498 cells assessed as cell growth at 10 uM after 48 hrs by sulforhodamine B assay relative to control; conditions: A498, 48 h, read-out: Activity; how it was run: as §1
SK-OV-3 = assay: Anticancer activity against human SKOV3 cells assessed as cell growth at 10 uM after 48 hrs by sulforhodamine B assay relative to control; conditions: SK-OV-3, 48 h, read-out: Activity; how it was run: as §1
M14 = assay: Growth inhibition of human M14 cells incubated for 48 hrs by sulforhodamine B assay; conditions: M14, 48 h; for CC50: read-out: LC50 (the source's name); how it was run: as §2
NCI/ADR-RES = assay: Anticancer activity against human NCI/ADR-RES cells assessed as cell growth at 10 uM after 48 hrs by sulforhodamine B assay relative to control; conditions: read-out: Activity; how it was run: as §1
MDA-MB-435 = assay: Anticancer activity against human MDA-MB-435 cells assessed as cell growth at 10 uM after 48 hrs by sulforhodamine B assay relative to control; conditions: MDA-MB-435, 48 h, read-out: Activity; how it was run: as §1
IGROV-1 = assay: Anticancer activity against human IGROV1 cells assessed as cell growth at 10 uM after 48 hrs by sulforhodamine B assay relative to control; conditions: IGROV-1, 48 h, read-out: Activity; how it was run: as §1
MDA-MB-468 = assay: Anticancer activity against human MDA-MB-468 cells assessed as cell growth at 10 uM after 48 hrs by sulforhodamine B assay relative to control; conditions: MDA-MB-468, 48 h, read-out: Activity; how it was run: as §1
COLO 205 = assay: Anticancer activity against human COLO205 cells assessed as cell growth at 10 uM after 48 hrs by sulforhodamine B assay relative to control; conditions: COLO 205, 48 h, read-out: Activity; how it was run: as §1
SK-MEL-5 = assay: Anticancer activity against human SK-MEL-5 cells assessed as cell growth at 10 uM after 48 hrs by sulforhodamine B assay relative to control; conditions: SK-MEL-5, 48 h, read-out: Activity; how it was run: as §1
OVCAR-4 [3] = assay: Growth inhibition of human OVCAR4 cells incubated for 48 hrs by sulforhodamine B assay; conditions: OVCAR-4, 48 h; how it was run: as §2
A498 [4] = assay: Growth inhibition of human A498 cells incubated for 48 hrs by sulforhodamine B assay; conditions: A498, 48 h; how it was run: as §2
NCI-H322M = assay: Anticancer activity against human NCI-H322M cells assessed as cell growth at 10 uM after 48 hrs by sulforhodamine B assay relative to control; conditions: read-out: Activity; how it was run: as §1
HL-60(TB) = assay: Anticancer activity against human HL-60(TB) cells assessed as cell growth at 10 uM after 48 hrs by sulforhodamine B assay relative to control; conditions: HL-60, 48 h, read-out: Activity
How it was run: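 NCI-60 human tumour panel single-dose screen: cells exposed to 10 µM compound for 48 h. Growth end point read with sulforhodamine B protein-binding dye. Expressed as percent growth of treated cells versus untreated control cells.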

MCF7 = assay: Anticancer activity against human MCF7 cells assessed as cell growth at 10 uM after 48 hrs by sulforhodamine B assay relative to control; conditions: MCF7, 48 h, read-out: Activity; how it was run: as §1
K562 = assay: Anticancer activity against human K562 cells assessed as cell growth at 10 uM after 48 hrs by sulforhodamine B assay relative to control; conditions: K562, 48 h, read-out: Activity; how it was run: as §1
SW-620 = assay: Anticancer activity against human SW620 cells assessed as cell growth at 10 uM after 48 hrs by sulforhodamine B assay relative to control; conditions: SW-620, 48 h, read-out: Activity; how it was run: as §3
NCI-H23 = assay: Anticancer activity against human NCI-H23 cells assessed as cell growth at 10 uM after 48 hrs by sulforhodamine B assay relative to control; conditions: NCI-H23, 48 h, read-out: Activity; how it was run: as §1
DU-145 = assay: Anticancer activity against human DU145 cells assessed as cell growth at 10 uM after 48 hrs by sulforhodamine B assay relative to control; conditions: DU-145, 48 h, read-out: Activity; how it was run: as §1
KM12 = assay: Anticancer activity against human KM12 cells assessed as cell growth at 10 uM after 48 hrs by sulforhodamine B assay relative to control; conditions: KM12, 48 h, read-out: Activity; how it was run: as §1

Structure (SMILES)	growth at 10 µM (RXF 393)	growth at 10 µM (HCT-116)	growth at 10 µM (MDA-MB-231)	growth at 10 µM (NCI-H460)	growth at 10 µM (A549)	growth at 10 µM (OVCAR-4 [1])	growth at 10 µM (BT-549)	growth at 10 µM (SNB-75)	growth at 10 µM (A498 [2])	growth at 10 µM (SK-OV-3)	growth at 10 µM (NCI/ADR-RES)	growth at 10 µM (MDA-MB-435)	growth at 10 µM (IGROV-1)	growth at 10 µM (MDA-MB-468)	growth at 10 µM (COLO 205)	growth at 10 µM (SK-MEL-5)	growth at 10 µM (NCI-H322M)	growth at 10 µM (HL-60(TB))	growth at 10 µM (MCF7)	growth at 10 µM (K562)	also measured
C=C1CC[C@@H]2[C@](C)(COC(C)=O)[C@H](OC(C)=O)CC[C@@]2(C)[C@H]1CC(Nc1ccc(S(=O)(=O)Nc2nccs2)cc1)C1=CCOC1=O (some centres not stated)	-50.6%	-30.4%	5.69%	29.5%	43.7%	38%	-23.5%	28.3%	85%	79.9%	9.2%	-8.31%	12.6%	-59.9%	-24.6%	31.4%	59.9%	-20.9%	-21.3%	3.4%	GI50 (OVCAR-5): 4.82 µM; LC50 (concentration causing net 50% loss of initial cells) (OVCAR-5): 46.9 µM; TGI (OVCAR-5): 17.6 µM; GI50 (MOLT-4): 3.68 µM; TGI (MOLT-4): 73.2 µM; CC50 (MOLT-4): > 100 µM; GI50 (M14): 2.83 µM; TGI (M14): 10.5 µM; CC50 (M14): 42.2 µM; GI50 (OVCAR-4 [3]): 4.53 µM; LC50 (OVCAR-4 [3]): 43.9 µM; TGI (OVCAR-4 [3]): 17.7 µM; GI50 (A498 [4]): 18.2 µM; LC50 (concentration giving net 50% loss of initial cells) (A498 [4]): 58.5 µM; TGI (A498 [4]): 32.6 µM; growth at 10 µM (SW-620): -72.7%; growth at 10 µM (NCI-H23): 38.1%; growth at 10 µM (DU-145): 22.3%; growth at 10 µM (KM12): -0.89%
C=C1CC[C@@H]2[C@](C)(COC(C)=O)[C@H](OC(C)=O)CC[C@@]2(C)[C@H]1CC(Nc1ccc(S(=O)(=O)Nc2nc(C)cc(C)n2)cc1)C1=CCOC1=O (some centres not stated)	85.1%	39.2%	107%	90.3%	65.3%	65%	71.9%	44.6%	85.3%	112%	66.7%	67%	81.5%	41%	77%	74.2%	97.2%	21.7%	40.3%	19.1%	growth at 10 µM (SW-620): 40%; growth at 10 µM (NCI-H23): 84.3%; growth at 10 µM (DU-145): 82.3%; growth at 10 µM (KM12): 64.7%
C=C1CC[C@@H]2[C@](C)(COC(C)=O)[C@H](OC(C)=O)CC[C@@]2(C)[C@H]1CC(Nc1ccc(S(=O)(=O)Nc2cc(C)on2)cc1)C1=CCOC1=O (some centres not stated)	29.8%	-1.13%	61.1%	79.5%	72.2%	68.2%	27.2%	59.4%	98.6%	109%	31.6%	35%	62.6%	3.23%	29%	44.1%	80.4%	-2.05%	12.2%	9.67%	GI50 (OVCAR-5): 2.16 µM; LC50 (concentration causing net 50% loss of initial cells) (OVCAR-5): 7.61 µM; TGI (OVCAR-5): 4.05 µM; GI50 (MOLT-4): 2.12 µM; TGI (MOLT-4): 6.39 µM; CC50 (MOLT-4): > 100 µM; GI50 (M14): 1.69 µM; TGI (M14): 4.17 µM; CC50 (M14): 10.8 µM; GI50 (OVCAR-4 [3]): 2.91 µM; LC50 (OVCAR-4 [3]): 35.1 µM; TGI (OVCAR-4 [3]): 10.5 µM; GI50 (A498 [4]): 7.69 µM; LC50 (concentration giving net 50% loss of initial cells) (A498 [4]): 45 µM; TGI (A498 [4]): 20.3 µM; growth at 10 µM (SW-620): 14.7%; growth at 10 µM (NCI-H23): 71%; growth at 10 µM (DU-145): 71.1%; growth at 10 µM (KM12): 30.5%
